In brackets after ≈: the same amount, converted by molar mass.
Key:
Pseudomonas aeruginosa [1] = experiment: Antibacterial activity against multidrug-resistant Pseudomonas aeruginosa K34-7 producing Verona integron encoded metallo beta-lactamse-2 cultured in MHB medium assessed as reduction in bacterial growth incubated for 24 hrs by microdilution susceptibility test; format: functional; settings: K34-7, 24 h
Outline: (§1)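 Broth microdilution per CLSI M07-A9 (modified). Working solutions made from concentrated DMSO stocks kept at r.t., diluted in double-distilled water, final DMSO <1%. Inoculum 1–1.2 x 10⁶ cells/mL in Mueller-Hinton broth, mixed 1:1 with compound. 37 °C, 24 h, four parallels. Read as OD₆₀₀. Where precipitation left residual OD, the point of major OD decrease was taken as the inhibitory concentration.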

Staphylococcus aureus [2] = experiment: Antibacterial activity against multidrug-resistant Staphylococcus aureus 85/2082 cultured in MHB medium assessed as reduction in bacterial growth incubated for 24 hrs by microdilution susceptibility test; format: functional; settings: 85/2082, 24 h; outline: as §1
Staphylococcus aureus [3] = experiment: Antibacterial activity against Staphylococcus aureus ATCC 9144 cultured in MHB medium assessed as no bacterial growth incubated at 37 degC for 24 hrs by microdilution susceptibility test; format: functional; settings: ATCC 9144, 24 h
Outline: (§2)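 Broth microdilution per CLSI M07-A9 with modifications. Inoculum about 2.5–3 x 10⁴ cells/mL in Mueller-Hinton broth, mixed 1:1 with test derivative. DMSO stocks diluted in double-distilled water, final DMSO <1%. Incubation 24 h at 37 °C (20 °C for C. glutamicum). Growth and sterility controls included; oxytetracycline reference.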

HepG2 = experiment: Cytotoxicity against human HepG2 cells assessed as reduction in cell viability incubated for 4 hrs by CellTiter 96 Aqueous One Solution Reagent based assay; settings: HepG2, 4 h
Outline: (§3)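 HepG2 and MRC-5 cells seeded at 35 000 and 15 000 cells/well respectively, then held overnight at 37 °C, 5% CO₂. Compounds in serum-free MEM Earle's applied for 4 h. MTS reagent (CellTiter 96 AQueous One) added for a further 1 h, absorbance read at 485 nm. Survival expressed relative to medium (negative) and Triton X-100 (positive) controls.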

Enterococcus faecium [4] = experiment: Antibacterial activity against multidrug-resistant Enterococcus faecium 50758899 cultured in BHIB medium assessed as reduction in bacterial growth incubated for 24 hrs by microdilution susceptibility test; format: functional; settings: Enterococcus faecium, 50758899, 24 h
Outline: (§4)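 Enterococci grown in Brain Heart Infusion broth, otherwise broth microdilution per CLSI M07-A9 (modified). Concentrated DMSO stocks kept at r.t. and diluted in double-distilled water, final DMSO <1%. Inoculum 1–1.2 x 10⁶ cells/mL mixed 1:1 with compound. 37 °C, 24 h, four parallels. OD₆₀₀ read-out, lowest concentration with no growth.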

[5] = Aqueous solubility of the compound in DMSO; format: physicochemical
MRC5 = experiment: Cytotoxicity against human MRC5 cells assessed as reduction in cell viability incubated for 4 hrs by CellTiter 96 Aqueous One Solution Reagent based assay; settings: MRC5, 4 h; outline: as §3
Escherichia coli [6] = experiment: Antibacterial activity against Escherichia coli ATCC 25922 cultured in MHB medium assessed as no bacterial growth incubated at 37 degC for 24 hrs by microdilution susceptibility test; format: functional; settings: ATCC 25922, 24 h; outline: as §2
Klebsiella pneumoniae = experiment: Antibacterial activity against multidrug-resistant Klebsiella pneumoniae 50667959 producing Verona integron encoded metallo beta-lactamse-1 cultured in MHB medium assessed as reduction in bacterial growth incubated for 24 hrs by microdilution susceptibility test; format: functional; settings: Klebsiella pneumoniae, 50667959, 24 h; outline: as §1
Staphylococcus aureus [7] = experiment: Antibacterial activity against multidrug-resistant Staphylococcus aureus NCTC 10442 cultured in MHB medium assessed as reduction in bacterial growth incubated for 24 hrs by microdilution susceptibility test; format: functional; settings: NCTC 10442, 24 h; outline: as §1
Acinetobacter baumannii = experiment: Antibacterial activity against multidrug-resistant Acinetobacter baumannii K63-58 producing oxcillinase-23 cultured in MHB medium assessed as reduction in bacterial growth incubated for 24 hrs by microdilution susceptibility test; format: functional; settings: K63-58, 24 h; outline: as §1
Enterococcus faecium [8] = experiment: Antibacterial activity against multidrug-resistant Enterococcus faecium TUH50-22 cultured in BHIB medium assessed as reduction in bacterial growth incubated for 24 hrs by microdilution susceptibility test; format: functional; settings: TUH50-22, 24 h; outline: as §4
[9] = Drug metabolism in Sprague-Dawley rat liver microsomes assessed as CYP450-mediated 4-[2-(aminomethyl)-3-[3,5-bis(trifluoromethyl)phenyl]-2-(4,5-dihydrooxazol-3-ium-2-yl)propyl]-2,6-bis(trifluoromethyl)phenol formation incubated up to 3 hrs in presence of NADPH regenerating system by RP-HPLC-MS analysis; format: ADME
Outline: (§5)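 Substrate at 1 µL of 100 µM aqueous stock in 100 mM potassium phosphate, pH 7.4, with NADPH regenerating system. Pooled male Sprague–Dawley rat liver microsomes (20 mg/mL stock) added, then incubated at 37 °C. Sampled at 0–180 min and quenched with cold methanol containing propranolol internal standard. Analysed by RP-HPLC–HRMS in positive ESI mode. Metabolites confirmed by HCD MS2. Triplicate incubations.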

Enterococcus faecium [10] = experiment: Antibacterial activity against multidrug-resistant Enterococcus faecium 50901530 cultured in BHIB medium assessed as reduction in bacterial growth incubated for 24 hrs by microdilution susceptibility test; format: functional; settings: Enterococcus faecium, 50901530, 24 h; outline: as §4
Pseudomonas aeruginosa [11] = experiment: Antibacterial activity against multidrug-resistant Pseudomonas aeruginosa 50692520 producing Verona integron encoded metallo beta-lactamse cultured in MHB medium assessed as reduction in bacterial growth incubated for 24 hrs by microdilution susceptibility test; format: functional; settings: Pseudomonas aeruginosa, 50692520, 24 h; outline: as §1
Escherichia coli [12] = experiment: Antibacterial activity against multidrug-resistant Escherichia coli 50676002 producing New Delhi metallo-beta-lactamase-1 cultured in MHB medium assessed as reduction in bacterial growth incubated for 24 hrs by microdilution susceptibility test; format: functional; settings: Escherichia coli, 50676002, 24 h; outline: as §1
Enterococcus faecium [13] = experiment: Antibacterial activity against multidrug-resistant Enterococcus faecium K36-18 cultured in BHIB medium assessed as reduction in bacterial growth incubated for 24 hrs by microdilution susceptibility test; format: functional; settings: K36-18, 24 h; outline: as §4
Staphylococcus aureus [14] = experiment: Antibacterial activity against multidrug-resistant Staphylococcus aureus N315 cultured in MHB medium assessed as reduction in bacterial growth incubated for 24 hrs by microdilution susceptibility test; format: functional; settings: N315, 24 h; outline: as §1
[15] = Drug metabolism in Sprague-Dawley rat liver microsomes assessed as CYP450-mediated 2-[[2-(aminomethyl)-3-[3,5-bis(trifluoromethyl)phenyl]-2-[[3,5-bis(trifluoromethyl)phenyl]methyl]propanoyl]amino]acetic acid formation incubated up to 3 hrs in presence of NADPH regenerating system by RP-HPLC-MS analysis; format: ADME; outline: as §5
[16] = Drug metabolism in Sprague-Dawley rat liver microsomes assessed as CYP450-mediated 2-[[2-(aminomethyl)-3-(3,5-dibromophenyl)-2-[(3,5-dibromophenyl)methyl]propanoyl]amino]acetic acid formation incubated up to 3 hrs in presence of NADPH regenerating system by RP-HPLC-MS analysis; format: ADME; outline: as §5

SMILES | MIC (Pseudomonas aeruginosa [1]) [µg/mL] | MIC (Staphylococcus aureus [2]) [µg/mL] | MIC (Staphylococcus aureus [3]) [µg/mL] | EC50 (HepG2) [µg/mL] | MIC (Enterococcus faecium [4]) [µg/mL] | solubility [5] | EC50 (MRC5) [µg/mL] | MIC (Escherichia coli [6]) [µg/mL] | MIC (Klebsiella pneumoniae) [µg/mL] | MIC (Staphylococcus aureus [7]) [µg/mL] | MIC (Acinetobacter baumannii) [µg/mL] | MIC (Enterococcus faecium [8]) [µg/mL] | Drug metabolism [9] | MIC (Enterococcus faecium [10]) [µg/mL] | MIC (Pseudomonas aeruginosa [11]) [µg/mL] | MIC (Escherichia coli [12]) [µg/mL] | MIC (Enterococcus faecium [13]) [µg/mL] | MIC (Staphylococcus aureus [14]) [µg/mL] | Drug metabolism [15] | Drug metabolism [16]
NCCNC(=O)C(CN)(Cc1cc(C(F)(F)F)cc(C(F)(F)F)c1)Cc1cc(C(F)(F)F)cc(C(F)(F)F)c1 | > 32 | 16 (≈ 27.4 µM) | 4 (≈ 6.86 µM) | 11 (≈ 18.9 µM) | 4 (≈ 6.86 µM) | Soluble | 11 (≈ 18.9 µM) | 4 (≈ 6.86 µM) | 16 (≈ 27.4 µM) | 16 (≈ 27.4 µM) | 8 (≈ 13.7 µM) | 8 (≈ 13.7 µM) | Metabolite_Notdetected | 4 (≈ 6.86 µM) | > 32 | 16 (≈ 27.4 µM) | 8 (≈ 13.7 µM) | 16 (≈ 27.4 µM) | Metabolite_Notdetected | 
NCCNCC(CN)(Cc1cc(Br)cc(Br)c1)Cc1cc(Br)cc(Br)c1 | 16 (≈ 26.1 µM) | 8 (≈ 13 µM) | 2 (≈ 3.26 µM) | 12 (≈ 19.6 µM) | 4 (≈ 6.52 µM) |  | 15 (≈ 24.5 µM) | 4 (≈ 6.52 µM) | 16 (≈ 26.1 µM) | 4 (≈ 6.52 µM) | 8 (≈ 13 µM) | 4 (≈ 6.52 µM) |  | 4 (≈ 6.52 µM) | 32 (≈ 52.2 µM) | 8 (≈ 13 µM) | 8 (≈ 13 µM) | 4 (≈ 6.52 µM) |  | 
NCCNC(=O)C(CN)(Cc1cc(Br)cc(Br)c1)Cc1cc(Br)cc(Br)c1 | > 32 | 8 (≈ 12.8 µM) | 2 (≈ 3.19 µM) | 13 (≈ 20.7 µM) | 8 (≈ 12.8 µM) | Soluble | 17 (≈ 27.1 µM) | 4 (≈ 6.38 µM) | 16 (≈ 25.5 µM) | 8 (≈ 12.8 µM) | 32 (≈ 51 µM) | 8 (≈ 12.8 µM) |  | 8 (≈ 12.8 µM) | > 32 | 16 (≈ 25.5 µM) | 8 (≈ 12.8 µM) | 8 (≈ 12.8 µM) |  | Metabolite_Notdetected
NCCNCC(CN)(Cc1ccccc1Br)Cc1ccccc1Br | 32 (≈ 70.3 µM) | 8 (≈ 17.6 µM) | 16 (≈ 35.1 µM) | 18 (≈ 39.5 µM) | 16 (≈ 35.1 µM) |  | 8 (≈ 17.6 µM) | 16 (≈ 35.1 µM) | 16 (≈ 35.1 µM) | 16 (≈ 35.1 µM) | 16 (≈ 35.1 µM) | 16 (≈ 35.1 µM) |  | 16 (≈ 35.1 µM) | 16 (≈ 35.1 µM) | 16 (≈ 35.1 µM) | 16 (≈ 35.1 µM) | 8 (≈ 17.6 µM) |  | 
N=C(N)NCCNC(=O)C(CNC(=N)N)(Cc1cc(Br)cc(Br)c1)Cc1cc(Br)cc(Br)c1 | 16 (≈ 22.5 µM) | 2 (≈ 2.81 µM) | 1 (≈ 1.41 µM) | > 64 | 4 (≈ 5.63 µM) |  | > 64 | 8 (≈ 11.3 µM) | 16 (≈ 22.5 µM) | 2 (≈ 2.81 µM) | 16 (≈ 22.5 µM) | 2 (≈ 2.81 µM) |  | 4 (≈ 5.63 µM) | 4 (≈ 5.63 µM) | 8 (≈ 11.3 µM) | 4 (≈ 5.63 µM) | 2 (≈ 2.81 µM) |  | 
NCCNC(=O)C(CN)(Cc1ccccc1C(F)(F)F)Cc1ccccc1C(F)(F)F | > 32 | > 32 | 32 (≈ 71.5 µM) | 45 (≈ 101 µM) | > 32 | Soluble | 42 (≈ 93.9 µM) | 32 (≈ 71.5 µM) | > 32 | > 32 | > 32 | > 32 |  | 32 (≈ 71.5 µM) | > 32 | > 32 | > 32 | > 32 |  | 

From ChEMBL document CHEMBL4311965, “Antimicrobial activity of amphipathic α,α-disubstituted β-amino amide derivatives against ESBL - CARBA producing multi-resistant bacteria; effect of halogenation, lipophilicity and cationic character” (Eur J Med Chem, 2019)
